Measurements taken from ChEMBL document CHEMBL4689842, “EUbOPEN Chemogenomics Library wave 1” (2021).

Tested on: HEK-293T
Assay: Multiplex assay against HEK293T;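 for Population Tubulin-Different-Phenotype (%): share of the cells with healthy nuclei that show this phenotype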
Type: toxicity, cell-based
Conditions: human
Method in brief: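 Cells were classed with CellPathfinder machine-learning gating, first as Hoechst high-intensity objects or normal cells, then (normal cells) as healthy, pyknosed or fragmented nuclei, and finally (pyknosed cells) as mitotic or apoptotic. Staining of live cells at seeding used Hoechst33342, BioTracker Green Microtubule Cytoskeleton Dye, MitoTracker Red and Annexin V Alexa Fluor 680, with imaging on a CQ1 microscope at 37°C and 5% CO2 after compound addition. Tubulin, mitochondrial-mass and membrane-permeability phenotypes are per cents of healthy-nucleus cells.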

[1] = 12 h, 1 µM, compound concentration 1 uM, replicate 1
[2] = 12 h, 1 µM, compound concentration 1 uM, replicate 2
[3] = 12 h, 10 µM, compound concentration 10 uM, replicate 1
[4] = 12 h, 10 µM, compound concentration 10 uM, replicate 2
[5] = 24 h, 1 µM, compound concentration 1 uM, replicate 1
[6] = 24 h, 1 µM, compound concentration 1 uM, replicate 2
[7] = 24 h, 10 µM, compound concentration 10 uM, replicate 1
[8] = 24 h, 10 µM, compound concentration 10 uM, replicate 2
[9] = 48 h, 1 µM, compound concentration 1 uM, replicate 1
[10] = 48 h, 1 µM, compound concentration 1 uM, replicate 2
[11] = 48 h, 10 µM, compound concentration 10 uM, replicate 1
[12] = 48 h, 10 µM, compound concentration 10 uM, replicate 2

CCCSc1nc(N[C@@H]2C[C@H]2c2ccc(F)c(F)c2)c2nnn([C@@H]3C[C@H](OCCO)[C@@H](O)[C@H]3O)c2n1 [TICAGRELOR]
Population Apoptotic (%) [1]: 56%
Population Fragmented Nuclei (%) [1]: 19%
Population Healthy Nuclei (%) [1]: 35%
Population Hoechst High Intensity Objects (%) [1]: 18%
Population Membrane Permeable-Phenotype (%) [1]: 4%
Population Mitochondria Different-Phenotype (%) [1]: 89%
Population Mitotic Cells (%) [1]: 43%
Population Normal (%) [1]: 81%
Population Pyknosed Nuclei (%) [1]: 45%
Population Tubulin-Different-Phenotype (%) [1]: 54%
Total Cell Count [1]: 167
Population Apoptotic (%) [2]: 9%
Population Fragmented Nuclei (%) [2]: 3%
Population Healthy Nuclei (%) [2]: 49%
Population Hoechst High Intensity Objects (%) [2]: 3%
Population Membrane Permeable-Phenotype (%) [2]: 10%
Population Mitochondria Different-Phenotype (%) [2]: 21%
Population Mitotic Cells (%) [2]: 90%
Population Normal (%) [2]: 96%
Population Pyknosed Nuclei (%) [2]: 46%
Population Tubulin-Different-Phenotype (%) [2]: 27%
Total Cell Count [2]: 190
Population Apoptotic (%) [3]: 68%
Population Fragmented Nuclei (%) [3]: 34%
Population Healthy Nuclei (%) [3]: 4%
Population Hoechst High Intensity Objects (%) [3]: 20%
Population Membrane Permeable-Phenotype (%) [3]: 14%
Population Mitochondria Different-Phenotype (%) [3]: 85%
Population Mitotic Cells (%) [3]: 31%
Population Normal (%) [3]: 79%
Population Pyknosed Nuclei (%) [3]: 60%
Population Tubulin-Different-Phenotype (%) [3]: 85%
Total Cell Count [3]: 178
Population Apoptotic (%) [4]: 85%
Population Fragmented Nuclei (%) [4]: 6%
Population Healthy Nuclei (%) [4]: 26%
Population Hoechst High Intensity Objects (%) [4]: 4%
Population Membrane Permeable-Phenotype (%) [4]: 2%
Population Mitochondria Different-Phenotype (%) [4]: 95%
Population Mitotic Cells (%) [4]: 14%
Population Normal (%) [4]: 95%
Population Pyknosed Nuclei (%) [4]: 66%
Population Tubulin-Different-Phenotype (%) [4]: 93%
Total Cell Count [4]: 176
Population Apoptotic (%) [5]: 46%
Population Fragmented Nuclei (%) [5]: 23%
Population Healthy Nuclei (%) [5]: 32%
Population Hoechst High Intensity Objects (%) [5]: 18%
Population Membrane Permeable-Phenotype (%) [5]: 2%
Population Mitochondria Different-Phenotype (%) [5]: 75%
Population Mitotic Cells (%) [5]: 53%
Population Normal (%) [5]: 81%
Population Pyknosed Nuclei (%) [5]: 44%
Population Tubulin-Different-Phenotype (%) [5]: 45%
Total Cell Count [5]: 181
Population Apoptotic (%) [6]: 18%
Population Fragmented Nuclei (%) [6]: 4%
Population Healthy Nuclei (%) [6]: 62%
Population Hoechst High Intensity Objects (%) [6]: 3%
Population Membrane Permeable-Phenotype (%) [6]: 7%
Population Mitochondria Different-Phenotype (%) [6]: 28%
Population Mitotic Cells (%) [6]: 81%
Population Normal (%) [6]: 96%
Population Pyknosed Nuclei (%) [6]: 33%
Population Tubulin-Different-Phenotype (%) [6]: 48%
Total Cell Count [6]: 257
Population Apoptotic (%) [7]: 76%
Population Fragmented Nuclei (%) [7]: 35%
Population Healthy Nuclei (%) [7]: 6%
Population Hoechst High Intensity Objects (%) [7]: 21%
Population Mitochondria Different-Phenotype (%) [7]: 77%
Population Mitotic Cells (%) [7]: 23%
Population Normal (%) [7]: 78%
Population Pyknosed Nuclei (%) [7]: 57%
Population Tubulin-Different-Phenotype (%) [7]: 88%
Total Cell Count [7]: 178
Population Apoptotic (%) [8]: 89%
Population Fragmented Nuclei (%) [8]: 4%
Population Healthy Nuclei (%) [8]: 26%
Population Hoechst High Intensity Objects (%) [8]: 7%
Population Membrane Permeable-Phenotype (%) [8]: 0%
Population Mitochondria Different-Phenotype (%) [8]: 95%
Population Mitotic Cells (%) [8]: 10%
Population Normal (%) [8]: 92%
Population Pyknosed Nuclei (%) [8]: 69%
Population Tubulin-Different-Phenotype (%) [8]: 95%
Total Cell Count [8]: 182
Population Apoptotic (%) [9]: 55%
Population Fragmented Nuclei (%) [9]: 23%
Population Healthy Nuclei (%) [9]: 40%
Population Hoechst High Intensity Objects (%) [9]: 12%
Population Membrane Permeable-Phenotype (%) [9]: 3%
Population Mitochondria Different-Phenotype (%) [9]: 51%
Population Mitotic Cells (%) [9]: 44%
Population Normal (%) [9]: 87%
Population Pyknosed Nuclei (%) [9]: 36%
Population Tubulin-Different-Phenotype (%) [9]: 50%
Total Cell Count [9]: 216
Population Apoptotic (%) [10]: 11%
Population Fragmented Nuclei (%) [10]: 5%
Population Healthy Nuclei (%) [10]: 78%
Population Hoechst High Intensity Objects (%) [10]: 4%
Population Membrane Permeable-Phenotype (%) [10]: 4%
Population Mitochondria Different-Phenotype (%) [10]: 12%
Population Mitotic Cells (%) [10]: 88%
Population Normal (%) [10]: 95%
Population Pyknosed Nuclei (%) [10]: 16%
Population Tubulin-Different-Phenotype (%) [10]: 31%
Total Cell Count [10]: 492
Population Apoptotic (%) [11]: 81%
Population Fragmented Nuclei (%) [11]: 38%
Population Healthy Nuclei (%) [11]: 3%
Population Hoechst High Intensity Objects (%) [11]: 24%
Population Membrane Permeable-Phenotype (%) [11]: 50%
Population Mitochondria Different-Phenotype (%) [11]: 75%
Population Mitotic Cells (%) [11]: 18%
Population Normal (%) [11]: 75%
Population Pyknosed Nuclei (%) [11]: 58%
Population Tubulin-Different-Phenotype (%) [11]: 75%
Total Cell Count [11]: 173
Population Apoptotic (%) [12]: 92%
Population Fragmented Nuclei (%) [12]: 7%
Population Healthy Nuclei (%) [12]: 29%
Population Hoechst High Intensity Objects (%) [12]: 5%
Population Membrane Permeable-Phenotype (%) [12]: 2%
Population Mitochondria Different-Phenotype (%) [12]: 97%
Population Mitotic Cells (%) [12]: 7%
Population Normal (%) [12]: 94%
Population Pyknosed Nuclei (%) [12]: 63%
Population Tubulin-Different-Phenotype (%) [12]: 86%
Total Cell Count [12]: 164

C=CC(=O)Nc1cccc(Oc2nc(Nc3ccc(N4CCN(C)CC4)cc3OC)ncc2Cl)c1
Population Apoptotic (%) [1]: 22%
Population Fragmented Nuclei (%) [1]: 21%
Population Healthy Nuclei (%) [1]: 27%
Population Hoechst High Intensity Objects (%) [1]: 18%
Population Membrane Permeable-Phenotype (%) [1]: 13%
Population Mitochondria Different-Phenotype (%) [1]: 25%
Population Mitotic Cells (%) [1]: 77%
Population Normal (%) [1]: 81%
Population Pyknosed Nuclei (%) [1]: 50%
Population Tubulin-Different-Phenotype (%) [1]: 77%
Total Cell Count [1]: 425
Population Apoptotic (%) [2]: 11%
Population Fragmented Nuclei (%) [2]: 4%
Population Healthy Nuclei (%) [2]: 70%
Population Hoechst High Intensity Objects (%) [2]: 7%
Population Membrane Permeable-Phenotype (%) [2]: 11%
Population Mitochondria Different-Phenotype (%) [2]: 54%
Population Mitotic Cells (%) [2]: 88%
Population Normal (%) [2]: 92%
Population Pyknosed Nuclei (%) [2]: 25%
Population Tubulin-Different-Phenotype (%) [2]: 98%
Total Cell Count [2]: 1025
Population Apoptotic (%) [3]: 16%
Population Fragmented Nuclei (%) [3]: 10%
Population Healthy Nuclei (%) [3]: 70%
Population Hoechst High Intensity Objects (%) [3]: 12%
Population Membrane Permeable-Phenotype (%) [3]: 3%
Population Mitochondria Different-Phenotype (%) [3]: 8%
Population Mitotic Cells (%) [3]: 83%
Population Normal (%) [3]: 87%
Population Pyknosed Nuclei (%) [3]: 18%
Population Tubulin-Different-Phenotype (%) [3]: 18%
Total Cell Count [3]: 722
Population Apoptotic (%) [4]: 8%
Population Fragmented Nuclei (%) [4]: 7%
Population Healthy Nuclei (%) [4]: 86%
Population Hoechst High Intensity Objects (%) [4]: 3%
Population Membrane Permeable-Phenotype (%) [4]: 4%
Population Mitochondria Different-Phenotype (%) [4]: 15%
Population Mitotic Cells (%) [4]: 91%
Population Normal (%) [4]: 96%
Population Pyknosed Nuclei (%) [4]: 6%
Population Tubulin-Different-Phenotype (%) [4]: 16%
Total Cell Count [4]: 1384
Population Apoptotic (%) [5]: 36%
Population Fragmented Nuclei (%) [5]: 23%
Population Healthy Nuclei (%) [5]: 33%
Population Hoechst High Intensity Objects (%) [5]: 16%
Population Membrane Permeable-Phenotype (%) [5]: 10%
Population Mitochondria Different-Phenotype (%) [5]: 49%
Population Mitotic Cells (%) [5]: 63%
Population Normal (%) [5]: 83%
Population Pyknosed Nuclei (%) [5]: 43%
Population Tubulin-Different-Phenotype (%) [5]: 78%
Total Cell Count [5]: 379
Population Apoptotic (%) [6]: 13%
Population Fragmented Nuclei (%) [6]: 8%
Population Healthy Nuclei (%) [6]: 76%
Population Hoechst High Intensity Objects (%) [6]: 7%
Population Mitochondria Different-Phenotype (%) [6]: 36%
Population Mitotic Cells (%) [6]: 86%
Population Normal (%) [6]: 92%
Population Pyknosed Nuclei (%) [6]: 14%
Population Tubulin-Different-Phenotype (%) [6]: 89%
Total Cell Count [6]: 1188
Population Apoptotic (%) [7]: 8%
Population Fragmented Nuclei (%) [7]: 11%
Population Healthy Nuclei (%) [7]: 79%
Population Hoechst High Intensity Objects (%) [7]: 8%
Population Membrane Permeable-Phenotype (%) [7]: 11%
Population Mitochondria Different-Phenotype (%) [7]: 5%
Population Mitotic Cells (%) [7]: 92%
Population Normal (%) [7]: 91%
Population Pyknosed Nuclei (%) [7]: 8%
Population Tubulin-Different-Phenotype (%) [7]: 23%
Total Cell Count [7]: 923
Population Apoptotic (%) [8]: 2%
Population Fragmented Nuclei (%) [8]: 18%
Population Healthy Nuclei (%) [8]: 78%
Population Hoechst High Intensity Objects (%) [8]: 2%
Population Membrane Permeable-Phenotype (%) [8]: 7%
Population Mitochondria Different-Phenotype (%) [8]: 2%
Population Mitotic Cells (%) [8]: 97%
Population Normal (%) [8]: 97%
Population Pyknosed Nuclei (%) [8]: 3%
Population Tubulin-Different-Phenotype (%) [8]: 12%
Total Cell Count [8]: 2281
